The nature of data set [1]: Cardiotoxicity in Langendorff perfused Wistar rat heart assessed as QRS interval time at 10 uM by electrocardiography (reference value: 13.31 to 14.35 milliseconds). Type of data set: toxicity, tissue-based.
Data set [2] can be described thus: Cardiotoxicity in Langendorff perfused Wistar rat heart assessed as PQ interval time at 1 uM by electrocardiography (reference value: 41.13 to 42.63 milliseconds). The class given is toxicity, tissue-based.
The nature of data set [3]: Cardiotoxicity in Langendorff perfused Wistar rat heart assessed as cycle length interval time at 1 uM by electrocardiography (reference value: 217.15 to 242.23 milliseconds). The class given is toxicity, tissue-based.
For data set [4], the target named is Voltage-dependent L-type calcium channel subunit alpha-1C (Rattus norvegicus, UniProt P22002). The data set can be described thus: Inhibition of CaV1.2 channel in rat tail artery myocytes assessed as reduction in Ba2+ current at 30 uM at -50 mV holding potential by whole-cell patch-clamp assay. The class given is cell-based. In outline: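 Freshly isolated rat tail artery smooth muscle cells (collagenase digestion), whole-cell patch clamp at 20–22 °C. External solution: 5 mM Ba2+, 30 mM TEA; Cs+-based internal solution, pH 7.4. Currents from 250-ms pulses to 0 mV from Vh −50 mV at 0.067 Hz, after 7–10 min stabilisation. Leak corrected with 10 μM nifedipine. Peak current as % of control; n = 3–6 cells from ≥3 animals.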
Sequence of Voltage-dependent L-type calcium channel subunit alpha-1C (P22002 whole entry): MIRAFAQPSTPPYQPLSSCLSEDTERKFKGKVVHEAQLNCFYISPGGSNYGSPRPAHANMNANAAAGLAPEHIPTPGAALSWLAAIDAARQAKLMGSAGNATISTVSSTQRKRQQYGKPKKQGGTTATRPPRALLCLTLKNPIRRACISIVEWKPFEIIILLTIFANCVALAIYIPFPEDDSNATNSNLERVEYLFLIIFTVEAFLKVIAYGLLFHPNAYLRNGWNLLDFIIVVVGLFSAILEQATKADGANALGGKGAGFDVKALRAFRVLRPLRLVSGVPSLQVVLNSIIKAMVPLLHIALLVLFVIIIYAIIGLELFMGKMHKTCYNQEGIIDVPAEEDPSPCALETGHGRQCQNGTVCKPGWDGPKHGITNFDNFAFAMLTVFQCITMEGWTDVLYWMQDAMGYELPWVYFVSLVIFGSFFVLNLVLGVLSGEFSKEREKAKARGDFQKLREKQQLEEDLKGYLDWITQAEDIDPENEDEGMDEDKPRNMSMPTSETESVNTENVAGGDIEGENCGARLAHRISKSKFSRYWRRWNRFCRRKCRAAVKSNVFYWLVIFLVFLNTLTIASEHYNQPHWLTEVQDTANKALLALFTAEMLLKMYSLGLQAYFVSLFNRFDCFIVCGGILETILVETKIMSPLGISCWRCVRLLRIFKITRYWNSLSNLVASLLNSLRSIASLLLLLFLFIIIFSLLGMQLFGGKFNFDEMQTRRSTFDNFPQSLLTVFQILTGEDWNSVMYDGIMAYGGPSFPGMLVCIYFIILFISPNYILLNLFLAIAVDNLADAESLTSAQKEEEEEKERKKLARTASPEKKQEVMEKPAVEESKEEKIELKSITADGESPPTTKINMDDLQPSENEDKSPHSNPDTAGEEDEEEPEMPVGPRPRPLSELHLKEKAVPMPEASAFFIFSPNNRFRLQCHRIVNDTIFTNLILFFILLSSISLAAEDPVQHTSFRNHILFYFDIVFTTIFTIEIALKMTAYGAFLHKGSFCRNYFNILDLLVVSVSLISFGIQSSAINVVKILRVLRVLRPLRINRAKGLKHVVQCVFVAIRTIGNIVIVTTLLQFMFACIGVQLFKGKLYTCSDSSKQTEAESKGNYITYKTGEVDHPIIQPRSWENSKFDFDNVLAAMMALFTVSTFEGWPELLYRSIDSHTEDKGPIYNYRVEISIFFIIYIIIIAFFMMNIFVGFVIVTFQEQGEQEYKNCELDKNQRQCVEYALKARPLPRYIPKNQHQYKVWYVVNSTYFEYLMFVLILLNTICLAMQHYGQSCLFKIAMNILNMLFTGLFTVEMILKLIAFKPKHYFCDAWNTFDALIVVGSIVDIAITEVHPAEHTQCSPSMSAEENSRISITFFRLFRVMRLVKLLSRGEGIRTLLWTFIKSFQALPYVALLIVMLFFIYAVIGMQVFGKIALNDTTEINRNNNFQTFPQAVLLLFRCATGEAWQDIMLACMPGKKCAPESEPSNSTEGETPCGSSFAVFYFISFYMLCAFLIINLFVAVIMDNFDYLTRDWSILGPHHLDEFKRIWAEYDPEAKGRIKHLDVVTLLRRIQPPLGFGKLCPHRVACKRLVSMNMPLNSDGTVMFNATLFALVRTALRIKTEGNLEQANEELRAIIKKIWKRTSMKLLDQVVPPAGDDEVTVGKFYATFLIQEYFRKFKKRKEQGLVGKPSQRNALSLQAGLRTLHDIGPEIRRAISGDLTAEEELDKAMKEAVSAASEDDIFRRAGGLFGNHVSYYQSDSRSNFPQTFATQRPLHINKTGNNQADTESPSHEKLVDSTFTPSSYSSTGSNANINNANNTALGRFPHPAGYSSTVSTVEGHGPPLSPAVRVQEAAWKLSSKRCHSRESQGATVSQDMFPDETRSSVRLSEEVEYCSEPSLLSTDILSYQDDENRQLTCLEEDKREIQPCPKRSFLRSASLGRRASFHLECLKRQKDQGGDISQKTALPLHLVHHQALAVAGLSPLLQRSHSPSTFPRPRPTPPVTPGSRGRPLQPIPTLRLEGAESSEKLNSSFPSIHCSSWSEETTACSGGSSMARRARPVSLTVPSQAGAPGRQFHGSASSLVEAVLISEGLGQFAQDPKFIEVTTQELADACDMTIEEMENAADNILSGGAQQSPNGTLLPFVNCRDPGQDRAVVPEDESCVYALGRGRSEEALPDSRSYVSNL
For orientation: The patch-clamp technique gives a direct electrical read-out from membranes.

In data set [5] the test system is Plasmodium falciparum. Kind of data set: Antiplasmodial activity against chloroquine-sensitive Plasmodium falciparum D10 after 72 hrs by lactate dehydrogenase assay. As to conditions: D10, 72 h. Type of data set: functional, organism-based. In short, it runs like this:
(§1)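 Asynchronous blood-stage cultures at 1–1.5% parasitemia and 1% final hematocrit in human A+ RBCs, RPMI 1640 with 1% AlbuMax, hypoxanthine, HEPES and glutamine. Serial dilutions from DMSO stocks, final DMSO <1%. Incubated 72 h at 37 °C under 1% O₂/5% CO₂. IC50 is the mean of ≥3 experiments in duplicate.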

In data set [6] the target is T1, Phosphoethanolamine N-methyltransferase (Plasmodium falciparum, UniProt Q8IDQ9).
T1 sequence (Q8IDQ9 whole entry): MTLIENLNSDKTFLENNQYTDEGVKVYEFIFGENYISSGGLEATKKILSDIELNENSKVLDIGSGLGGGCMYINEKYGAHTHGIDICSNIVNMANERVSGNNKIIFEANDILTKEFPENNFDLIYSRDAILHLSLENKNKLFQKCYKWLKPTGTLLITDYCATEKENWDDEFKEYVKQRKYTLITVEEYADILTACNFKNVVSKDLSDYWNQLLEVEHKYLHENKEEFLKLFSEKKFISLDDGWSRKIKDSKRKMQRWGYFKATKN
Kind of data set: Inhibition of plasmodium falciparum phosphoethanolamine N-methyltransferase expressed in Escherichia coli using phosphoethanolamine as substrate and [methyl-14C] SAM by radiochemical assay. In short, it runs like this:
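Recombinant PfPMT purified from E. coli, 2 μg per 100 μL reaction. Buffer 0.1 M HEPES-KOH pH 8.0, 2 mM Na2EDTA, 10% glycerol, 5% DMSO, with 30 μM SAM (100 nCi [methyl-14C]SAM) and 55 μM phosphoethanolamine; radiochemical read-out.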

Data set [7] in a line: Cardiotoxicity in Langendorff perfused Wistar rat heart assessed as QRS interval time at 3 uM by electrocardiography (reference value: 13.31 to 14.35 milliseconds). Type of data set: toxicity, tissue-based.
Data set [8] is described as follows: Cardiotoxicity in Langendorff perfused Wistar rat heart assessed as PQ interval time at 0.1 uM by electrocardiography (reference value: 41.13 to 42.63 milliseconds). Type of data set: toxicity, tissue-based.
The nature of data set [9]: Cardiotoxicity in Langendorff perfused Wistar rat heart assessed as QTc interval time at 10 uM by electrocardiography (reference value: 76.45 to 80.07 milliseconds). The class given is toxicity, tissue-based.
Data set [10] is described as follows: Cardiotoxicity in Langendorff perfused Wistar rat heart assessed as frequency of heart rate at 1 uM by electrocardiography (reference value: 247.05 to 275.90 bpm). Type of data set: toxicity, tissue-based.
The subject of data set [11] is Plasmodium falciparum. Kind of data set: Antiplasmodial activity against chloroquine-resistant Plasmodium falciparum W2 after 72 hrs by lactate dehydrogenase assay. Type of data set: functional, organism-based. Particulars: W2, 72 h. In outline: as §1
A short description of data set [12]: Cardiotoxicity in Langendorff perfused Wistar rat heart assessed as cycle length interval time at 0.1 uM by electrocardiography (reference value: 217.15 to 242.23 milliseconds). Type of data set: toxicity, tissue-based.
Data set [13] can be described thus: Cardiotoxicity in Langendorff perfused Wistar rat heart assessed as reduction of left ventricular pressure. Type of data set: toxicity, tissue-based.
A short description of data set [14]: Cardiotoxicity in Langendorff perfused Wistar rat heart assessed as frequency of heart rate at 3 uM by electrocardiography (reference value: 247.05 to 275.90 bpm). The class given is toxicity, tissue-based.
A short description of data set [15]: Cardiotoxicity in Langendorff perfused Wistar rat heart assessed as PQ interval time at 3 uM by electrocardiography (reference value: 41.13 to 42.63 milliseconds). Type of data set: toxicity, tissue-based.
The next data set concerns Plasmodium berghei. The data set can be described thus: Antimalarial activity against liver stage form of mCherry expressing Plasmodium berghei ANKA sporozoites infected in mouse primary hepatocytes assessed as reduction in parasite size at 0.0625 to 4 uM administered 2 hrs post infection and measured after 48 hrs post infection with medium change at 24 hrs post infection by fluorescent microscopic analysis. The class given is functional, organism-based. In outline:
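Parasite number and size in unfixed cells by automated microscopy at 48 hpi. Detached cells collected at 65 hpi, counted by fluorescence microscopy, expressed as % of 48 h parasite number. n = 4; one-way ANOVA with Dunnett's test.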

Data set [16] is described as follows: Cardiotoxicity in Langendorff perfused Wistar rat heart assessed as cycle length interval time at 3 uM by electrocardiography (reference value: 217.15 to 242.23 milliseconds). The class given is toxicity, tissue-based.
Data set [17] is described as follows: Cardiotoxicity in Langendorff perfused Wistar rat heart assessed as cycle length interval time at 10 uM by electrocardiography (reference value: 217.15 to 242.23 milliseconds). Type of data set: toxicity, tissue-based.

Calls of active or inactive are those of the source. The calls are words filed in the database; no cut-off is given here.

One may read the IC50 as the concentration that inhibits the measured activity by half. A higher IC50 goes with weaker potency. On to `Clc1ccc(-c2ccc(CNCC3CCNCC3)o2)c(-c2ccccc2)c1`, for which the Time in data set [1] was 17.91 ms; in data set [2], 41.59 ms; in data set [3] it was 217.02 ms; in data set [7], 14.65 ms; in data set [8], 41.24 ms; in data set [9], 83.77 ms. Also, the Time in [12] was 218.32 ms; in [15] it was 45.47 ms; in data set [16], 216.73 ms; in data set [17] it was 232.2 ms. Moreover, in [4], the “inhibition (INH)” value is recorded as “Active”. For the same compound, the IC50 with Plasmodium falciparum [5] came out at 880 nM; in [6], 44.3 µM; with Plasmodium falciparum [11], 2400 nM. Besides, the Activity is recorded as 275.47 bpm in data set [10], “Dose-dependent effect” in data set [13] and 276.4 bpm in data set [14]. Moreover, the outcome in the data set with Plasmodium berghei was inactive.
